Laboratory results reported in ChEMBL document CHEMBL3751740, “New MKLP-2 inhibitors in the paprotrain series: Design, synthesis and biological evaluations” (Bioorg Med Chem, 2016).
Active and inactive are the calls of the source. No cut-off for these calls is given here.

Columns and labels:
[1] = biological target: T1, Chromosome-associated kinesin KIF4A (Homo sapiens) (UniProt O95239); assay: Inhibition of porcine brain microtubule-stimulated human recombinant GST-tagged Kif4A ATPase activity at 15 uM by microplate reader in presence of Mg2+ ATP relative to control
T1 sequence (whole entry): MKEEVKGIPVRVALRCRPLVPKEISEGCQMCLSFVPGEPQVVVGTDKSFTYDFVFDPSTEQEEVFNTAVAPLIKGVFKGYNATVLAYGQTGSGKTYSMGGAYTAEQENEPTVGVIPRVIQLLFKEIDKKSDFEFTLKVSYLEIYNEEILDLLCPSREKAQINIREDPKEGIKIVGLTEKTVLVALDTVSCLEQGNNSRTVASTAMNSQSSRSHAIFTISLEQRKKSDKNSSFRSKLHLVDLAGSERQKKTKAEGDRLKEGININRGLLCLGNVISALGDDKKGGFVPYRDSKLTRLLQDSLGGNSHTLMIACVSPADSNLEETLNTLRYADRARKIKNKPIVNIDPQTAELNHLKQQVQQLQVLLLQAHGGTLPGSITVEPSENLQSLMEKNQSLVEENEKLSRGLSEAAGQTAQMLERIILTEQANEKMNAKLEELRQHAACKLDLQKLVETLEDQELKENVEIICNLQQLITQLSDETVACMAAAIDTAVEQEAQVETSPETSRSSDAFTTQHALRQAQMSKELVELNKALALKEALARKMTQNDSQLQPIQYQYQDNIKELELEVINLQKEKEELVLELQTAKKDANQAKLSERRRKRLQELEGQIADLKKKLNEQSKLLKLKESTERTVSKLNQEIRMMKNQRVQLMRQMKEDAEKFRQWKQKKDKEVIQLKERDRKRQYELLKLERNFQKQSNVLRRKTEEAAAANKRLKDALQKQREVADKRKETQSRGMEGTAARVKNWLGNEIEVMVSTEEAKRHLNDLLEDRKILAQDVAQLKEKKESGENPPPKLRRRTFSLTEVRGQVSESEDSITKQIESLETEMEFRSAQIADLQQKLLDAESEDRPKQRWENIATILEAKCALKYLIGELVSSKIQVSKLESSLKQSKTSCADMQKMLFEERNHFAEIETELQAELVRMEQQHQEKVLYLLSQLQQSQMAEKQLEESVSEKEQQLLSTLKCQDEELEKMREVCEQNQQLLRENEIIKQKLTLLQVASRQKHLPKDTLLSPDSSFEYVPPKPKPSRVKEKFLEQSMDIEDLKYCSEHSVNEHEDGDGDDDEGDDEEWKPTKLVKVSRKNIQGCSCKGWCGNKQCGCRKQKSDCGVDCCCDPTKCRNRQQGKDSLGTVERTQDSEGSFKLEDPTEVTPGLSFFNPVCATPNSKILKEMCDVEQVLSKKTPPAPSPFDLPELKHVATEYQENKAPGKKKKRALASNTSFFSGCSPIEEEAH
Summary of the method: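 Each kinesin motor domain was tested against MT-stimulated ATPase at 22 °C in triplicate, with compounds at 15 µM. Buffer was 7.5 mM PIPES-NaOH pH 7.0 with MgCl2, Taxol, ELIPA reagents and 1.25 mg/mL MTs. Reactions were started with 1 mM Mg2+ATP and read kinetically at 360 nm. Monastrol and AMP-PNP (1 mM) were the controls.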

[2] = tested on: KB; assay: Growth inhibition of human KB cells at 10 uM after 72 hrs by MTS assay; assay type: functional; details: read-out: GI
Summary of the method: (§1)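 KB cells were grown in DMEM with 25 mM glucose and 10% FCS at 37 °C, 5% CO2, and seeded at 500 cells/well. 24 h later, compound in DMSO (1% final) was added at 10 µM or 1 µM for 72 h; controls received DMSO alone. Runs were in duplicate. Viable cells were read with MTS at 490 nm.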

[3] = species on record: Ovis aries; assay: Induction of sheep brain microtubule disassembly by UV spectrophotometric analysis
Summary of the method: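 Sheep brain tubulin, purified by two assembly/disassembly cycles and held in MES buffer with GTP at pH 6.6, was polymerized at 37 °C for 10 min. Compound was then added to the MTs at 0 °C and depolymerization was followed over the next few minutes by turbidity at 350 nm.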

[4] = species on record: Ovis aries; assay: Inhibition of sheep brain tubulin polymerization by UV spectrophotometric analysis; parameters: concentration or dose not given beside the values
Summary of the method: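 Tubulin purified from sheep brain by two assembly/disassembly cycles, about 2–3 mg/mL in 0.1 M MES, 0.5 mM MgCl2, 1 mM EGTA, 1 mM GTP, pH 6.6. Compound in DMSO added at 0 °C, then moved to a 37 °C thermostated cell. Assembly followed by turbidity at 350 nm for a few min.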

[5] = tested on: KB; assay: Growth inhibition of human KB cells at 1 uM after 72 hrs by MTS assay; assay type: functional; details: read-out: GI; summary of the method: as §1
[6] = biological target: T2, Kinesin-like protein KIF20A (Homo sapiens, UniProt O95235); assay: Inhibition of microtubule-stimulated N-terminal MKLP-2 (56 to 505 residues) ATPase activity isolated from human hepatocellular carcinoma cells by pyruvate kinase/lactate dehydrogenase enzyme linked assay; details: read-out: IC50
T2 sequence (O95235 whole entry): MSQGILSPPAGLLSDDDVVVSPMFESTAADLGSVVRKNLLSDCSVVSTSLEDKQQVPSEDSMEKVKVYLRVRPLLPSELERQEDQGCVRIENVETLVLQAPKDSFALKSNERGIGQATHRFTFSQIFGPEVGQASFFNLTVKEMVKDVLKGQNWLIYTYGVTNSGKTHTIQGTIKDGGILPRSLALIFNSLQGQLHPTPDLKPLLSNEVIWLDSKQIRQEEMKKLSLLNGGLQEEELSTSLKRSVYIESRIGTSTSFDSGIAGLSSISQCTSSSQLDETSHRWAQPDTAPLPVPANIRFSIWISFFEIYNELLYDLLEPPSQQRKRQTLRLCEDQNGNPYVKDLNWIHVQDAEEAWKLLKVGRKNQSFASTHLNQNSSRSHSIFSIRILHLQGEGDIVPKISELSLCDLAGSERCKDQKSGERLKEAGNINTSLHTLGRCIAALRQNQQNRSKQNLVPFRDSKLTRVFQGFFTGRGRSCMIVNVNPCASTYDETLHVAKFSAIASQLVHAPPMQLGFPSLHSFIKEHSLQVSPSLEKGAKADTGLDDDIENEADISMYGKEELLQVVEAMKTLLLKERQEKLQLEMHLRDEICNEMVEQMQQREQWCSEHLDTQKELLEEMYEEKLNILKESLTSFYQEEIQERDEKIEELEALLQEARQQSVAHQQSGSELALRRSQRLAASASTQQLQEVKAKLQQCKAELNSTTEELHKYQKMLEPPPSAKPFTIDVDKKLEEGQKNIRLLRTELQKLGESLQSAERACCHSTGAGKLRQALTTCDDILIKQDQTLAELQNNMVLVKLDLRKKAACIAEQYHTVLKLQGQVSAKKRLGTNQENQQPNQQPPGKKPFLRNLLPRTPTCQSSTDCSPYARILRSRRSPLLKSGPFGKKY

[7] = biological target: T2, Kinesin-like protein KIF20A; assay: Inhibition of N-terminal MKLP2 (56 to 505 residues) ATPase basal activity isolated from human hepatocellular carcinoma cells by pyruvate kinase/lactate dehydrogenase enzyme linked assay

`CCOC(=O)C1=C(C)NC(=S)NC1c1cccc(O)c1` (configuration not stated) was tested, and the inhibition [1] was less than 20%.
For `COc1ccc2c(/C(C#N)=C/c3cccnc3)c[nH]c2c1`, the inhibition of growth at 10 µM [2] was 87%, the Activity [3] was “inactive” and the inhibition ([4]; concentration not given here) was 54%. For the same molecule, the inhibition of growth at 1 µM [5] was 78%, the IC50 [6] was 5.4 µM and the inhibition [1] was less than 20%. For the same molecule, the IC50 ([7]; read-out: IC50) was 5.6 µM.
For `N#C/C(=C\c1cccnc1)c1c[nH]c2ccc(OCc3ccccc3)cc12`, the inhibition of growth at 10 µM [2] was 57%, the Activity [3] was “inactive” and the inhibition ([4]; concentration not given here) was 12%. For the same molecule, the IC50 [6] was 1.3 µM, the inhibition [1] was less than 20% and the IC50 [7] was “Not Active”.
`COc1ccc2[nH]cc(/C(C#N)=C/c3cccnc3)c2c1` was tested, and the inhibition of growth at 10 µM [2] was 57%, the inhibition [4] was “inactive” and the IC50 [6] was 0.23 µM. For the same molecule, the inhibition [1] was less than 20% and the IC50 ([7]; read-out: IC50) was 1.2 µM.
For `N#C/C(=C\c1ccc2c(c1)OCO2)c1c[nH]c2ccccc12`, the inhibition of growth at 10 µM [2] was 100%, the Activity [3] was “inactive” and the inhibition ([4]; concentration not given here) was 35%. The inhibition of growth at 1 µM [5] was 11%, the IC50 [6] was 5.1 µM and the inhibition [1] was less than 20%. For the same molecule, the IC50 ([7]; read-out: IC50) was 14.3 µM.
`COc1cccc2[nH]cc(/C(C#N)=C/c3cccnc3)c12` was tested, and the inhibition of growth at 10 µM [2] was 27%, the Activity [3] was “inactive” and the inhibition [4] was “inactive”. For the same molecule, the IC50 [6] was 3.3 µM, the inhibition [1] was less than 20% and the IC50 ([7]; read-out: IC50) was 4.2 µM.
